Values joined by “and” are separate entries in the source; they are usually repeats but may differ in a detail not shown here. Identical values can stand only once. “Also recorded” adds a separate entry of the source.
Experiments:
[1] = Oral pharmacokinetics and bioavailability in rats; type: in vivo; conditions: for Vd/F: Vz/F; for AUC(0-t): AUClast; for AUC(0-inf): AUCinf; for half-life: T1/2, male rats
Procedure, shortened: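 Sprague Dawley rats (8–12 wk, 3/sex/group, catheterised jugular vein) got one oral gavage dose of 10 or 50 mg/kg. Dose was a solution in cremophor:ethanol:saline (1:1:8), pH 4.0, at 10 ml/kg. EDTA plasma was collected at 5, 15, 30 min, 1, 2, 4, 6 and 24 h, precipitated with acetonitrile, and quantified by LC-MS/MS against abiraterone internal standard. Noncompartmental parameters; bioavailability from oral AUClast versus IV.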

Acute toxicity [2] = type: in vivo, mice; conditions: male, Nude, mouse, in vivo, ip
male Nude mice [3] = assay: Acute toxicity; type: in vivo; conditions: male nude mice
[4] = Chronic dosing toxicity in male nude mice; type: in vivo; conditions: male, Nude, mouse, in vivo, ip
male Nude mice [5] = assay: Chronic dosing toxicity in male nude mice; type: in vivo; conditions: male nude mice
Acute toxicity [6] = type: in vivo, mice; conditions: male, CD-1, mouse, in vivo, po
male CD-1 mice = assay: Acute toxicity; type: in vivo; conditions: male CD-1 mice
[7] = test system: CRPC CWR22Rv1 xenograft tumors; conditions: ref [26], cited from earlier work
[8] = male rats, 10 mg/kg PO, GeoMean
[9] = male rats, 10 mg/kg PO, individual rat, listed as VNPP433-3β, 10 mg/kg
[10] = male rats, 50 mg/kg PO, GeoMean
[11] = male rats, 50 mg/kg PO, individual rat, listed as VNPP433-3β, 50 mg/kg
[12] = male, Sprague Dawley, rat, plasma, po, 10 mg/kg, male rats, 10 mg/kg PO, GeoMean
[13] = male, Sprague Dawley, rat, plasma, po, 10 mg/kg, male rats, 10 mg/kg PO, individual rat
[14] = male, Sprague Dawley, rat, plasma, po, 50 mg/kg, male rats, 50 mg/kg PO, GeoMean
[15] = male, Sprague Dawley, rat, plasma, po, 50 mg/kg, male rats, 50 mg/kg PO, individual rat

## C[C@]12CC[C@H](n3ccnc3)CC1=CC[C@@H]1[C@@H]2CC[C@]2(C)C(n3cnc4ccccc43)=CC[C@@H]12 [Compound 2, 3β-(1H-imidazole-1-yl)-17-(1H-benzimidazole-1-yl)-androsta-5,16-diene]
[1]; female, Sprague Dawley, rat, plasma, po, 10 mg/kg, Cmax, female rats, 10 mg/kg PO, GeoMean
  Cmax: 594 ng/mL
[1]; female, Sprague Dawley, rat, plasma, po, 10 mg/kg, Cmax, female rats, 10 mg/kg PO, individual rat
  Cmax: 755 ng/mL
[1]; female, Sprague Dawley, rat, plasma, po, 10 mg/kg, Tmax, female rats, 10 mg/kg PO, GeoMean
  Tmax: 6 h
[1]; female, Sprague Dawley, rat, plasma, po, 10 mg/kg, Tmax, female rats, 10 mg/kg PO, individual rat
  Tmax: 6 h
[1]; female, Sprague Dawley, rat, plasma, po, 10 mg/kg, female rats, 10 mg/kg PO, GeoMean
  Vd/F: 16.3 L/kg
[1]; female, Sprague Dawley, rat, plasma, po, 10 mg/kg, female rats, 10 mg/kg PO, individual rat
  Vd/F: 12.7 L/kg
[1]; female, Sprague Dawley, rat, plasma, po, 50 mg/kg, female rats, 50 mg/kg PO, GeoMean
  AUC(0-t): 80000 ng·h/mL
[1]; female, Sprague Dawley, rat, plasma, po, 50 mg/kg, female rats, 50 mg/kg PO, individual rat
  AUC(0-t): 76800 ng·h/mL
[1]; female, Sprague Dawley, rat, plasma, po, 50 mg/kg, Cmax, female rats, 50 mg/kg PO, GeoMean
  Cmax: 4500 ng/mL
[1]; female, Sprague Dawley, rat, plasma, po, 50 mg/kg, Cmax, female rats, 50 mg/kg PO, individual rat
  Cmax: 4380 ng/mL
[1]; female, Sprague Dawley, rat, plasma, po, 50 mg/kg, Tmax, female rats, 50 mg/kg PO, GeoMean
  Tmax: 24 h
[1]; female, Sprague Dawley, rat, plasma, po, 50 mg/kg, Tmax, female rats, 50 mg/kg PO, individual rat
  Tmax: 23.3 h
[1]; [8]
  AUC% Extrap: 16.5%
  Cmax/D: 61.3 ng/mL/mg/kg
[1]; [9]
  AUC% Extrap: 24.4% and 9.55% and 19.3%
  AUCinf: 364 µg·min/mL and 715 µg·min/mL
  AUClast: 329 µg·min/mL and 577 µg·min/mL
  CL/F: 27.5 mL/min/kg and 14.0 mL/min/kg
  Cmax: 460 ng/mL and 715 ng/mL
  Cmax/D: 70.2 ng/mL/mg/kg and 46.0 ng/mL/mg/kg and 71.5 ng/mL/mg/kg
  T1/2: 6.3 h and 9.0 h
  Vz/F: 15.0 L/kg and 10.9 L/kg
[1]; [10]
  AUC% Extrap: 79.5%
  Cmax/D: 54.5 ng/mL/mg/kg
[1]; male rats, 50 mg/kg PO, individual rat
  Tmax: 6 h
[1]; [11]
  AUC% Extrap: 94.3% and 66.9%
  AUClast: 4460 µg·min/mL and 3600 µg·min/mL
  Cmax: 3430 ng/mL and 3160 ng/mL
  Cmax/D: 37.4 ng/mL/mg/kg and 68.6 ng/mL/mg/kg and 63.2 ng/mL/mg/kg
  Tmax: 6 h
[1]; male rats, PO
  Time of peak of PO concentration-time profiles: 6 h
[1]; [12]
  AUC(0-inf): 9380 ng·h/mL
  AUC(0-t): 7700 ng·h/mL
  Vd/F: 12.6 L/kg
[1]; [13]
  AUC(0-inf): 11400 ng·h/mL
  AUC(0-t): 8650 ng·h/mL
  Vd/F: 12.4 L/kg
[1]; male, Sprague Dawley, rat, plasma, po, 10 mg/kg, CL/F, male rats, 10 mg/kg PO, GeoMean
  CL/F: 17.8 mL/min/kg
[1]; male, Sprague Dawley, rat, plasma, po, 10 mg/kg, CL/F, male rats, 10 mg/kg PO, individual rat
  CL/F: 14.6 mL/min/kg
[1]; male, Sprague Dawley, rat, plasma, po, 10 mg/kg, Cmax, male rats, 10 mg/kg PO, GeoMean
  Cmax: 613 ng/mL
[1]; male, Sprague Dawley, rat, plasma, po, 10 mg/kg, Cmax, male rats, 10 mg/kg PO, individual rat
  Cmax: 702 ng/mL
[1]; male, Sprague Dawley, rat, plasma, po, 10 mg/kg, 10 mg/kg PO, GeoMean
  half-life: 8.22 h
[1]; male, Sprague Dawley, rat, plasma, po, 10 mg/kg, 10 mg/kg PO, individual rat
  half-life: 9.8 h
[1]; male, Sprague Dawley, rat, plasma, po, 10 mg/kg, Tmax, male rats, 10 mg/kg PO, GeoMean
  Tmax: 6 h
[1]; male, Sprague Dawley, rat, plasma, po, 10 mg/kg, Tmax, male rats, 10 mg/kg PO, individual rat
  Tmax: 6 h
[1]; [14]
  AUC(0-t): 56200 ng·h/mL
  Vd/F: 14.6 L/kg
[1]; [15]
  AUC(0-t): 39700 ng·h/mL
  Vd/F: 14.4 L/kg
[1]; male, Sprague Dawley, rat, plasma, po, 50 mg/kg, CL/F, male rats, 50 mg/kg PO, GeoMean
  CL/F: 1.71 mL/min/kg
[1]; male, Sprague Dawley, rat, plasma, po, 50 mg/kg, Cmax, male rats, 50 mg/kg PO, GeoMean
  Cmax: 2730 ng/mL
[1]; male, Sprague Dawley, rat, plasma, po, 50 mg/kg, Cmax, male rats, 50 mg/kg PO, individual rat
  Cmax: 1870 ng/mL
[1]; male, Sprague Dawley, rat, plasma, po, 50 mg/kg, Tmax, male rats, 50 mg/kg PO, GeoMean
  Tmax: 9.52 h
[1]; rats, PO dosing, text (and beyond)
  Extrapolated percentage of AUC0-inf: 17–82%
Acute toxicity [2]
  MTD at 2 weeks: 50 mg/kg
Male Nude mice [3]; 100 mg/kg single intraperitoneal dose, 3 mice, 100 mg/kg
  Mortality: one mouse died in the 100 mg/kg group
Male Nude mice [3]; 25 and 50 mg/kg single intraperitoneal dose, two weeks
  Signs of toxicity: did not exhibit any signs of toxicity
[4]
  MTD at 14 days: 25 to 50 mg/kg
Male Nude mice [5]; 0.5 MTD group, five days a week for two weeks, day 7
  Mortality: Two mice died
Male Nude mice [5]; chronic dosing 0.2 MTD and MTD groups, 14 days
  Condition of other groups: looked healthy
Acute toxicity [6]
  NOAEL at 72 h: > 300 mg/kg
Male CD-1 mice; 100 mg/kg PO, observed 72 hrs
  Tolerability and mortality: well tolerated, and no mortality was observed
Male CD-1 mice; 1000 mg/kg PO, 3 mice, 1000 mg/kg
  Mortality: two mice died on days 2 and the third mice died on day 3; also recorded: Two mice were in a moribund stage and found dead 36 hrs. post dose, the third mice died 72 hrs. post dose
Male CD-1 mice; 1000 mg/kg PO, after 24 hrs
  Clinical signs: piloerection, apathy (inactive) and hypothermia
Male CD-1 mice; all three dose groups (100, 300, 1000 mg/kg PO), postmortem
  Gross necropsy, organ toxicity: no evident organ toxicity
Male CD-1 mice; low (100 mg/kg) and medium (300 mg/kg) dose PO, after 72 hrs
  Signs of toxicity at necropsy: no signs of toxicity were observed
[7]; CWR22Rv1 xenograft study
  Host toxicity: no apparent host toxicity
[7]; CWR22Rv1 xenograft, 2 at 7.53-fold lower equimolar dose than Gal, p < 0.01
  Suppression of tumor growth: 84%
[7]; CWR22Rv1 xenograft
  Efficacy compared with enzalutamide: more efficacious than enzalutamide
